The values that follow come from ChEMBL document CHEMBL4385637, “2-Aryladenine derivatives as a potent scaffold for A1, A3 and dual A1/A3 adenosine receptor antagonists: Synthesis and structure-activity relationships” (Bioorg Med Chem, 2019).

The target in assay [1] is T1, Adenosine receptor A1 (Homo sapiens) (UniProt P30542).
T1 sequence (whole entry): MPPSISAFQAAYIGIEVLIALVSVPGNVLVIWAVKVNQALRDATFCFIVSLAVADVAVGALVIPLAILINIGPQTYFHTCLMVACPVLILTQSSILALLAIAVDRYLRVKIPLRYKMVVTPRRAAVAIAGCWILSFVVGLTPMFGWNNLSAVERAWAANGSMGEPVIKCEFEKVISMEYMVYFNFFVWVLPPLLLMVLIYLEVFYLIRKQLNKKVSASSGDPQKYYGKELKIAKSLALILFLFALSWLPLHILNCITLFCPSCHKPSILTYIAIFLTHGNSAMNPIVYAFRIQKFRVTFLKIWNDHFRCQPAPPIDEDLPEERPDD
The experiment in a line: Displacement of [3H]DPCPX from human A1 receptor expressed in CHO-A1 cells at 10 uM incubated for 60 mins by scintillation counting method based radioligand competitive binding assay. It counts as cell-based. In short, it runs like this: (§1)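 CHO-A1 membranes, 15 μg protein, in 20 mM Hepes, 100 mM NaCl, 10 mM MgCl2, 2 UI/ml adenosine deaminase, pH 7.4. Radioligand 2 nM [3H]DPCPX; nonspecific binding with 10 μM (R)-PIA. Incubated 25 °C for 60 min, filtered, counted, in duplicate. Screen at 10 μM; compounds >80% inhibition tested at 6 concentrations (10 nM–100 μM), Ki by Cheng-Prusoff.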

In assay [2] the target is T2, Adenosine receptor A2a (Homo sapiens, UniProt P29274). The experiment in a line: Displacement of [3H]ZM241385 from human A2A receptor expressed in HeLa-A2A cells at 10 uM incubated for 30 mins by scintillation counting method based radioligand competitive binding assay. The format is cell-based. In short, it runs like this:
(§2)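 Uses HeLa-A2A membranes, 10 µg protein, buffer 50 mM Tris-HCl, 1 mM EDTA, 10 mM MgCl2, 2 UI/mL adenosine deaminase, pH 7.4. 3 nM [3H]ZM241385; nonspecific with 50 µM NECA. 30 min at 25 °C, GF/C filtration, duplicate wells. Screened at 10 μM; if >80% inhibition, 6 concentrations 10 nM–100 μM, Ki by Cheng-Prusoff.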

Assay [3] concerns the target T3, Adenosine receptor A2b (Homo sapiens) (UniProt P29275).
T3 sequence (whole entry): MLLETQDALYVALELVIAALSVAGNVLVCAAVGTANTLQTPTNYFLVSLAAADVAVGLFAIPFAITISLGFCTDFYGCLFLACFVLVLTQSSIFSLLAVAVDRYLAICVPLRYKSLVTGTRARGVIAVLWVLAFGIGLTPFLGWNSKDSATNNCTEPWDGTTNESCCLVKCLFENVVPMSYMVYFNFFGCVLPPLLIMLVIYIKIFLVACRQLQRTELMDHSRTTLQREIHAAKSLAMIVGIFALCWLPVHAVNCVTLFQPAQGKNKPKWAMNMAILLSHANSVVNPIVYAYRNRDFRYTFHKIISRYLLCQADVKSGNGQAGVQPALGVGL
The assay can be described thus: Displacement of [3H]DPCPX from human A2B receptor expressed in HEK-293-A2B cells at 10 uM incubated for 30 mins by scintillation counting method based radioligand competitive binding assay. It counts as cell-based. In short, it runs like this:
(§3)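 HEK-293-A2B membranes, 18 μg protein, in 50 mM Tris-HCl, 1 mM EDTA, 10 mM MgCl2, 0.1 mM benzamidine, 10 µg/mL bacitracin, 2 UI/mL adenosine deaminase, pH 6.5. Tracer 35 nM [3H]DPCPX; 400 μM NECA defines nonspecific binding. 25 °C for 30 min, GF/C filtration, duplicates. Single-point 10 μM screen, then 6-point curves (10 nM–100 μM), Cheng-Prusoff Ki.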

Assay [4] deals with T4, Adenosine receptor A3 (Homo sapiens) (UniProt P0DMS8).
T4 sequence (whole entry): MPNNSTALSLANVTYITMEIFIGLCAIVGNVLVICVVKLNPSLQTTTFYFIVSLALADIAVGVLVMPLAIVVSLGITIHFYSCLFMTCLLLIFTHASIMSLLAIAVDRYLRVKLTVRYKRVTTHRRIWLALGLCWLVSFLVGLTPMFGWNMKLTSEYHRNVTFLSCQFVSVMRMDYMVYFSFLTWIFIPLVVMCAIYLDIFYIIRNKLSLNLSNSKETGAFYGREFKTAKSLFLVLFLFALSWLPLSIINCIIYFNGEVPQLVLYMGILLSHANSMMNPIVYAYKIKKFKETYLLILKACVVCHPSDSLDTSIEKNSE
The experiment in a line: Displacement of [3H]NECA from human A3 receptor expressed in HeLa-A3 cells at 10 uM incubated for 180 mins by scintillation counting method based radioligand competitive binding assay. It counts as cell-based. In short, it runs like this:
(§4)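 Membranes of HeLa-A3 cells (90 μg protein) in 50 mM Tris-HCl, 1 mM EDTA, 5 mM MgCl2, 2 UI/mL adenosine deaminase, pH 7.4, with 30 nM [3H]NECA. Nonspecific: 100 μM (R)-PIA. 180 min at 25 °C, GF/B filtration, triplicates, scintillation counting. 10 μM single-point inhibition; >80% actives run at 6 concentrations (10 nM–100 μM), pKi via Cheng-Prusoff.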

In assay [5] the target is T4, Adenosine receptor A3 (Homo sapiens). The experiment in a line: Antagonist activity at human A3 receptor in CHO-A3 cells assessed as reduction in NECA-induced inhibition of forskolin-stimulated cAMP accumulation preincubated for 15 mins followed by NECA addition and further incubated for 15 mins by ELISA. It counts as functional, cell-based. In short, it runs like this: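 CHO cells expressing human A3, washed in DMEM F-12 with 25 mM HEPES pH 7.4 and 30 μM rolipram. Compound preincubated 15 min, then NECA (0.1 nM–1 mM) and 10 μM forskolin added for 15 min. cAMP quantified by enzyme immunoassay. Antagonist curves run against 0.1 μM NECA, duplicates. pKB calculated from IC50, agonist level, A50 and Hill slope.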

In another assay the target is T5, Adenosine receptor A1 (Homo sapiens, UniProt P30542).
T5 sequence (P30542 whole entry): T1 sequence (whole entry)
The assay can be described thus: Displacement of [3H]DPCPX from human A1 receptor expressed in CHO-A1 cells incubated for 60 mins by scintillation counting method based radioligand competitive binding assay. It counts as cell-based. In short, it runs like this:
as §1

The target of assay [6] is T2, Adenosine receptor A2a. The assay can be described thus: Displacement of [3H]ZM241385 from human A2A receptor expressed in HeLa-A2A cells incubated for 30 mins by scintillation counting method based radioligand competitive binding assay. The format is cell-based. In short, it runs like this:
as §2

In the next assay the target is T6, Adenosine receptor A3 (Homo sapiens, UniProt P0DMS8).
T6 sequence (P0DMS8 whole entry): T4 sequence (whole entry)
The assay can be described thus: Displacement of [3H]NECA from human A3 receptor expressed in HeLa-A3 cells incubated for 180 mins by scintillation counting method based radioligand competitive binding assay. The format is cell-based. In short, it runs like this: as §4

Assay [7] concerns the target T1, Adenosine receptor A1 (Homo sapiens). The assay can be described thus: Antagonist activity at human A1 receptor in CHO-A1 cells assessed as reduction in NECA-induced inhibition of forskolin-stimulated cAMP accumulation preincubated for 15 mins followed by NECA addition and further incubated for 15 mins by ELISA. The format is functional, cell-based. In short, it runs like this:
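CHO-A1 cells stably expressing receptor, grown with dialyzed FBS, washed in F-12 medium with 25 mM HEPES pH 7.4 and 20 μM rolipram. Test compound preincubated 15 min, then NECA (0.1 nM–1 mM) plus 3 μM forskolin added for 15 min. cAMP measured by enzyme immunoassay with TMB readout. pKB derived from antagonist curve against NECA effect.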

In a further assay the target is T7, Adenosine receptor A2b (Homo sapiens, UniProt P29275).
T7 sequence (P29275 whole entry): T3 sequence (whole entry)
The experiment in a line: Displacement of [3H]DPCPX from human A2B receptor expressed in HEK-293-A2B cells incubated for 30 mins by scintillation counting method based radioligand competitive binding assay. The format is cell-based. In short, it runs like this:
as §3

T2 sequence (P29274 whole entry): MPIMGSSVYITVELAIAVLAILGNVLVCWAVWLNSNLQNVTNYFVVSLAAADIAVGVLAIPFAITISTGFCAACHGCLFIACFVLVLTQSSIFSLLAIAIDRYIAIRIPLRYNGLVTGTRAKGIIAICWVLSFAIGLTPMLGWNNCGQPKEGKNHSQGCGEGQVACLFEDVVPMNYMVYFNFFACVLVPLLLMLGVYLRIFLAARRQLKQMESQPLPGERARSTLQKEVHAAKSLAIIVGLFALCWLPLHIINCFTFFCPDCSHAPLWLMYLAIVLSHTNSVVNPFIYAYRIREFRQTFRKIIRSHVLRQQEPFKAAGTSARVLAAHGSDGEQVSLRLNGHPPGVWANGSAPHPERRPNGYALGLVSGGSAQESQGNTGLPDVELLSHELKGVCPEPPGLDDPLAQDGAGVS

`Clc1ccc(-c2nc(N3CCCCC3)c3nc[nH]c3n2)cc1`: the inhibition in [1] was above 80%; on Adenosine receptor A2a [2] it was above 80%; in [3], 1.4%; in [4], above 80%. Moreover, in assay [5], the pKb stood at 8.2. The Ki on Adenosine receptor A1 is 126 nM; at Adenosine receptor A2a [6] it was 3160 nM; at Adenosine receptor A3 it was 7.94 nM.

Take `Oc1cccc(-c2nc(N3CCCCC3)c3nc[nH]c3n2)c1`: the inhibition (in assay [1]; on Adenosine receptor A2a [2]; in [3]; in assay [4]) was above 80% each time. For the same molecule, in assay [7], the pKb was 7.9. Further, the Ki at Adenosine receptor A1 is 10 nM; on Adenosine receptor A2a [6], 316 nM; on Adenosine receptor A2b, 158 nM; on Adenosine receptor A3, 63.1 nM.
